Results from different studies.
Each line is one published result; the experiments were not run side by side.
Target: Carbonic anhydrase 1 (CA1, Homo sapiens, UniProt P00915)
Read-out: enzyme activity
Mode: inhibitor

Structure (SMILES)	method	measurement	value
O=C(Nc1ccc2c(c1)C=CCP(=O)(O)O2)c1ccccc1I	stopped-flow	Ki	> 10000 nM
NC(=S)N/N=C1/c2ccccc2[C@@H]2[C@H]1[C@@H](c1ccc(C(F)(F)F)cc1)[C@H](C(=O)c1ccc(C(F)(F)F)cc1)[C@H]2c1ccc(C(F)(F)F)cc1 (racemic)	absorbance	IC50	570 nM
CC(C)c1cc2c(c(O)c1O)[C@@]13CCCC(C)(C)[C@@H]1[C@@H](O)[C@@H]2OC3=O	–	IC50	1.63 nM
Cc1cc(=O)oc2cc(OCCCC[Se]C#N)ccc12	stopped-flow	Ki	> 100000 nM
O=C(Nc1ccc(Cl)cc1)Nc1ccc2c(c1)C=CCP(=O)(O)O2	stopped-flow	Ki	> 10000 nM
NC(=S)N/N=C1/c2ccccc2[C@@H]2[C@H]1[C@@H](c1ccoc1)[C@H](C(=O)c1ccco1)[C@H]2c1ccoc1	absorbance	IC50	434 nM
CC(C)c1cc2c(c(O)c1O)[C@@]13CCCC(C)(C)[C@@H]1[C@H](OC3=O)[C@H]2O	–	Ki	0.12 nM
O=C(Nc1cccc(C(F)(F)F)c1)Nc1ccc2c(c1)C=CCP(=O)(O)O2	stopped-flow	Ki	> 10000 nM
COc1ccc(C(=O)[C@@H]2[C@@H](c3ccc(OC)cc3)[C@@H]3c4ccccc4/C(=N/NC(N)=S)[C@@H]3[C@H]2c2ccc(OC)cc2)cc1 (racemic)	absorbance	IC50	1070 nM
CC(C)c1cc2c(c(O)c1O)[C@@]1(C(=O)O)CCCC(C)(C)[C@@H]1CC2	–	IC50	3.1 nM
COc1ccc(NC(=O)Nc2ccc3c(c2)C=CCP(=O)(O)O3)cc1	stopped-flow	Ki	> 10000 nM
CC(C)c1cc2c(c(O)c1O)[C@@]13CCCC(C)(C)[C@@H]1C[C@@H]2OC3=O	–	Ki	2.3 nM
NC(=S)N/N=C1/c2ccccc2[C@@H]2[C@H]1[C@@H](c1ccsc1)[C@H](C(=O)c1ccsc1)[C@H]2c1ccsc1 (racemic)	absorbance	IC50	452 nM
Cc1c(Cl)c(=O)oc2cc(OCCCC[Se]C#N)ccc12	stopped-flow	Ki	> 100000 nM
Cc1ccc(C(=O)Nc2ccc3c(c2)C=CCP(=O)(O)O3)cc1	stopped-flow	Ki	> 10000 nM
